Compound activity deposited in PubChem by Sanford-Burnham Center for Chemical Genomics.
A selection: hits, their analogues and other compounds. The true share with any hit is near 1.2%.
HKDC1 inh – blocks human hexokinase HKDC1 activity; Q2TB90; recombinant HKDC1, G6PDH/diaphorase resazurin coupled fluorescence; inhibition, % at 20 µM; actives 0.16% (n = 340,000); AID 493160;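 active means inhibition above about 35% when tested at 20 µM, limit read from the data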;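 further: plate controls were DMSO wells with enzyme for no effect and DMSO wells lacking enzyme for full effect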
Target sequence (Q2TB90 whole entry, looked up): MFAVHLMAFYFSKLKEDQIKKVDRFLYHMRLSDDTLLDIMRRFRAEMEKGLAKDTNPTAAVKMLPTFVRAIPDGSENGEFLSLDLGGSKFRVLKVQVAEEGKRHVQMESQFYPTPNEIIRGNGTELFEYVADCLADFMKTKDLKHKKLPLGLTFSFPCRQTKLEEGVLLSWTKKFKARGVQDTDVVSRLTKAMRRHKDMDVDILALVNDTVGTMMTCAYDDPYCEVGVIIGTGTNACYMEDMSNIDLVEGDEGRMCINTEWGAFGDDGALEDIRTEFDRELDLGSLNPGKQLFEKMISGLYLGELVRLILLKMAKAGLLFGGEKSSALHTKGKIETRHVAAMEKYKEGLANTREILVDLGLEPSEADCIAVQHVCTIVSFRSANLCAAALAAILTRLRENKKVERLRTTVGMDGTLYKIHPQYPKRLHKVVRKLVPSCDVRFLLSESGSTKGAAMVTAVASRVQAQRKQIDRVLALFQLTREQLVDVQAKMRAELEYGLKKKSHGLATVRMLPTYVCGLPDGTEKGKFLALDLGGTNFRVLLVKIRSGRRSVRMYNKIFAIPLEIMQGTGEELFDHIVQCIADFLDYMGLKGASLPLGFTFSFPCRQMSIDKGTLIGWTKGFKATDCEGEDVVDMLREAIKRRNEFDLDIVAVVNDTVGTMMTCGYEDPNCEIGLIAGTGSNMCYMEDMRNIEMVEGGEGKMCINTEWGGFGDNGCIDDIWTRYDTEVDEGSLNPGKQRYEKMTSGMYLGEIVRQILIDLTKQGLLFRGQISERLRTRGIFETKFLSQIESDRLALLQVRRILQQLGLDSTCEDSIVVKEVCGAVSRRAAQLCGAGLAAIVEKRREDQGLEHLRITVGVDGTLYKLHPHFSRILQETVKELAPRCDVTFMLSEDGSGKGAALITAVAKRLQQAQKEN
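test system = in-house recombinant HK5 (HKDC1) enzyme | amount = HKDC1 at 5 µg/mL | control set = DMSO-enzyme wells negative, buffer-substituted wells positive | compound = one dose of 20 µM, 1% DMSO | schedule = reaction time 90 min, room temperature, protected from light | technique = resorufin fluorescence at 613 nm | reagent = glucose with 1 mM ATP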
PfG6PD inh – PfG6PD (Plasmodium falciparum) enzyme inhibition; actives 0.78% (n = 350,000); PfGluPho enzyme, NADPH resazurin-diaphorase fluorescence; inhibition, % at 20 µM;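 active means inhibition reaching at least a set limit at 20 µM in the primary screen, cut at about 59% in these data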;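 further: 0% = DMSO wells with substrate and 100% = DMSO wells lacking glucose-6-phosphate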
Diaph inh CS – diaphorase inhibition or chemical oxidation counter-screen. inhibition, % at 20 µM. diaphorase resazurin-to-resorufin fluorescence, NADH, 16 min; bacterial (C. kluyveri) enzyme, not human. actives 0.69% (n = 190,000);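 active means primary screen inhibition at 20 µM above a set limit, cut at about 50% in these data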;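 further: plate controls were DMSO with full reaction for no effect and wells lacking NADH for full effect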
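Test system: diaphorase enzyme from Clostridium kluyveri; amount: diaphorase at 0.14 U/mL in enzyme working solution; detection: fluorescence of resorufin formed from resazurin, Ex 544/Em 590 nm; times: reaction incubation of 16 min at room temperature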
Diaph act CS – counter-screen for diaphorase-based assays: diaphorase activators and chemical reducers | Diaphorase/resazurin coupled assay, resorufin fluorescence, 16 min; stronger effect = higher value; 1 = vehicle wells, 0 = NADH-free wells | activation factor at 20 µM | AID 1229 | actives 0.005% (n = 190,000);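 active means diaphorase activity raised at least twofold by the compound at 20 µM; inactive means activation factor below 2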
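Material: bacterial diaphorase enzyme (C. kluyveri); amount: enzyme 0.07 U/mL final; reagent: NADH substrate 0.114 mM plus resazurin dye 0.1 mM, final; doses: single compound dose of 20 µM, 1% DMSO final; timing: 16 min enzyme reaction, ambient temperature; measured by: fluorescence of resorufin, 544 nm excitation, 590 nm emission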
G6PDH counter – counter-screen for G6PDH assay hits: L. mesenteroides G6PDH inhibition; Purified L. mesenteroides G6PDH, diaphorase/resazurin coupled fluorescence, 45 min; inhibition, % at 5 µM; actives 0.12% (n = 200,000); AID 1020; in the data active means inhibition above about 50%
* hit, by the source's call; / = not tested or not shown.

SMILES | HKDC1 inh | PfG6PD inh | Diaph inh CS | Diaph act CS | G6PDH counter
COc1ccc(C(=O)Nc2sc3c(c2C#N)CCN(C(C)=O)C3)cc1 | -6 | 37 | 16 | 0.8 | 6
COC(=O)C1CN(C(=O)COc2ccc(C)c(C)c2)c2ccccc2O1 (configuration not stated) | -1 | 8 | / | / | /
Cc1ccc(C)c(N=Nc2ccc(O)c3ncccc23)c1 | -33 | -17 | 23 | 0.8 | 12
C/C(CC(=O)N1CCN(C=O)CC1)=N\NC(=O)c1cc2ccccc2cc1O | 23 | 58 | 88* | 0.1 | 3
Cc1[nH]c2ccccc2c1C(C#N)(C#N)C1C(=O)c2ccccc2C1=O | 57* | 122* | / | / | /
O=C(/C=C1\NC2(CCCC2)Cc2ccccc21)C(=O)N/N=C/c1ccc(O)c(O)c1 | -2 | 14 | 74* | 0.3 | 0
C/C(=N/Nc1ccccc1[N+](=O)[O-])c1ccc([N+](=O)[O-])cc1 | -1 | -1 | / | / | /
COc1ccc(N(CCCN2C(=O)c3cccc4cccc(c34)C2=O)C(=O)c2cccs2)cc1 | 14 | 14 | 67* | 0.3 | 6
CC(SCc1ccccc1)C(=O)N/N=C/c1cc2c(cc1Br)OCO2 (configuration not stated) | 25 | 10 | 51* | 0.5 | 14
Cc1cnccc1CN(C)Cc1cn(C)nc1-c1cccc(Cl)c1 | 4 | -9 | 50* | 0.5 | 6
Cc1c(C(=O)Nc2ccc(F)cc2)cn2c(nc3ccccc32)c1C#N | -1 | -7 | / | / | /
N#Cc1c2nc3ccccc3nc2n2cc(NC(=O)c3ccc(F)cc3)ccc12 | 12 | 9 | 90* | 0.1 | 34
Nc1cccc([N+](=O)[O-])c1 | -3 | -9 | 1 | 1 | -5
O=C(Cc1cccs1)N/N=C\c1ccc([N+](=O)[O-])s1 | -7 | 27 | -9 | 1.1 | 3
CC(C)c1nc2sc3c(NCc4ccco4)ncnc3c2c2c1COC(C)(C)C2 | 24 | 47 | 104* | 0 | 13
CCc1c(C)[nH]c2ccc(OC)cc2c1=S | 10 | 67* | 26 | 0.7 | 16
Nc1c(C(=O)NC2CC2)c2nc3ccccc3nc2n1-c1ccc2c(c1)OCO2 | -1 | -2 | 66* | 0.3 | 12
COc1ccc(S(=O)(=O)N(C)[C@H]2C[C@H]3c4cc(Oc5ccccc5C)ccc4CCN3C(=O)[C@H]2[C@H](C)O)cc1 | / | -1 | / | / | /
S=c1[nH]ncn1/N=C/c1cccc(Oc2ccccc2)c1 | -3 | 21 | 85* | 0.2 | 8
CCN(CC)CCNC(=O)CSc1c2c(nc3cc(Cl)ccc13)CCCC2 | 5 | 4 | 53* | 0.5 | 6
CCN(CC)S(=O)(=O)c1ccc2oc(Nc3ccc(OC)cc3)nc2c1 | 2 | 16 | / | / | /
COc1ccc(-c2noc(CCC(=O)Nc3cccc(C(=O)NC4CC4)c3)n2)cc1OC | / | -10 | / | / | /
C#CCOCCOCCOCCNc1nc(N2CCN(C(=O)CCCCCCCCCCNC(=O)[C@H]([C@@H](C)CC)n3cc(CCCCCN)nn3)CC2)nc(N2CCN(C(=O)CCCCCCCCCCNC(=O)[C@H](CO)n3cc(CCCCCN)nn3)CC2)n1 | -3 | 61* | / | / | /
S=c1[nH]nc(-c2cc(-c3ccccc3)n[nH]2)n1/N=C/C=C/c1ccco1 | 9 | 30 | / | / | /
Cc1c(NC(=O)CC(=O)Nc2c(C)n(C)n(-c3ccccc3)c2=O)c(=O)n(-c2ccccc2)n1C | -7 | 0 | 10 | 0.9 | 10
SMILES | HKDC1 inh | PfG6PD inh | Diaph inh CS | Diaph act CS | G6PDH counter
O=C(O)Cc1ccc(C(=O)c2ccc(Cl)cc2Cl)s1 | -7 | -1 | 83* | 0.2 | 13
CC1=CC(C)(C)NC(=S)N1c1cccc2ccccc12 | 9 | 21 | 8 | 0.9 | 1
CCN(CC)C(=O)C1=C(C)N(CCCOC)C(=O)C(CC(=O)NC2CCCCC2)C1 (configuration not stated) | / | -9 | / | / | /
S=c1nc(-c2ccccc2)[nH]c2ccccc12 | -6 | 13 | 66* | 0.3 | -1
COc1cc(NS(=O)(=O)c2ccc(C)cc2C)cc(OC)c1OC | 4 | 18 | 11 | 0.9 | 8
CC1=NN(C(N)=S)C(=O)C1N=Nc1ccc(Cl)cc1Cl (configuration not stated) | -25 | 6 | / | / | /
N#Cc1cc(N2CCCCC2)c([N+](=O)[O-])cc1C#N | -7 | -3 | 10 | 0.9 | 19
COc1ccc(C(=O)Nc2cnc(NC(=O)c3cccs3)cc2C)cc1 | 6 | -13 | / | / | /
COC(=O)c1cc(O)c(O)c(O)c1 | -5 | 17 | 50* | 0.5 | 22
CN(Cc1nc(-c2cccs2)no1)CC1(N2CCOCC2)CCCCC1 | 0 | 6 | 74* | 0.3 | 13
COc1cc(/C=N/n2nnnc2N)ccc1OCc1c(C)no[n+]1[O-] | 0 | -3 | 11 | 0.9 | 0
O=C1CS/C(=N\C(=O)N2c3ccccc3Sc3ccccc32)N1 | 10 | -7 | 70* | 0.3 | 8
NC1=CC(=O)c2cccc3cccc1c23 | / | / | 63* | 0.4 | 22
C#Cc1ccc([C@H]2C=C(C(=O)N3CCN(Cc4ccc5c(c4)OCO5)CC3)O[C@@H](OCC)[C@@H]2CCCO)cc1 | 0 | 20 | 55* | 0.4 | 7
O=C1c2ccccc2C(=O)c2c1cccc2N(CCO)CCO | 8 | 12 | / | / | /
COc1cccc(C(=O)NC2CC3CCCC(C2)N3CC(=O)Nc2ccc(N(C)C)cc2)c1 (configuration not stated) | -2 | 6 | 11 | 0.9 | 4
Cc1csc(N=Nc2ccc(N(C)C)cc2)[n+]1[O-] | / | 43 | / | / | /
O=C(Cc1ccc(Cl)cc1Cl)Nc1cccc(S(=O)(=O)Nc2ccccc2F)c1 | -41 | 70* | 9 | 0.9 | -1
COc1cc(C(=O)Nc2scc(-c3ccc(Br)cc3)c2C(=O)O)cc(OC)c1OC | 14 | 59* | / | / | /
NC(=O)c1ccc(N=Cc2ccc([N+](=O)[O-])s2)cc1 | 14 | 72* | 9 | 0.9 | 11
O=C1CCCCC1(c1ccccc1)c1ccccc1 | -5 | 13 | / | / | /
O=C(Nc1ccc(NC(=O)c2cccc([N+](=O)[O-])c2)cc1)c1cccc([N+](=O)[O-])c1 | 0 | 7 | / | / | /
Cc1ccc(-c2csc3nc[nH]c(=S)c23)cc1C | 7 | 10 | 59* | 0.4 | 4
